# Source: PubChem BioAssay
# Sampled rows, rich in hits. Any-hit rate of the full collection: about 1.2%.
# G6PDH CS = inhibits Leuconostoc G6PDH, flagging false hits in G6PDH-based assays; hit rate 0.12% among 200,000; inhibition, % at 5 µM; Purified L. mesenteroides G6PDH, diaphorase/resazurin coupled fluorescence, 45 min; in the data active means inhibition above about 50%
# HKDC1 inhibitor = inhibitors of human hexokinase HKDC1; recombinant HKDC1, G6PDH/diaphorase resazurin coupled fluorescence; hit rate 0.16% among 340,000; inhibition, % at 20 µM;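 active means inhibition above about 35% when tested at 20 µM, limit read from the data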;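 further: plate controls were DMSO wells with enzyme for no effect and DMSO wells lacking enzyme for full effect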
# Target sequence (Q2TB90 whole entry, looked up): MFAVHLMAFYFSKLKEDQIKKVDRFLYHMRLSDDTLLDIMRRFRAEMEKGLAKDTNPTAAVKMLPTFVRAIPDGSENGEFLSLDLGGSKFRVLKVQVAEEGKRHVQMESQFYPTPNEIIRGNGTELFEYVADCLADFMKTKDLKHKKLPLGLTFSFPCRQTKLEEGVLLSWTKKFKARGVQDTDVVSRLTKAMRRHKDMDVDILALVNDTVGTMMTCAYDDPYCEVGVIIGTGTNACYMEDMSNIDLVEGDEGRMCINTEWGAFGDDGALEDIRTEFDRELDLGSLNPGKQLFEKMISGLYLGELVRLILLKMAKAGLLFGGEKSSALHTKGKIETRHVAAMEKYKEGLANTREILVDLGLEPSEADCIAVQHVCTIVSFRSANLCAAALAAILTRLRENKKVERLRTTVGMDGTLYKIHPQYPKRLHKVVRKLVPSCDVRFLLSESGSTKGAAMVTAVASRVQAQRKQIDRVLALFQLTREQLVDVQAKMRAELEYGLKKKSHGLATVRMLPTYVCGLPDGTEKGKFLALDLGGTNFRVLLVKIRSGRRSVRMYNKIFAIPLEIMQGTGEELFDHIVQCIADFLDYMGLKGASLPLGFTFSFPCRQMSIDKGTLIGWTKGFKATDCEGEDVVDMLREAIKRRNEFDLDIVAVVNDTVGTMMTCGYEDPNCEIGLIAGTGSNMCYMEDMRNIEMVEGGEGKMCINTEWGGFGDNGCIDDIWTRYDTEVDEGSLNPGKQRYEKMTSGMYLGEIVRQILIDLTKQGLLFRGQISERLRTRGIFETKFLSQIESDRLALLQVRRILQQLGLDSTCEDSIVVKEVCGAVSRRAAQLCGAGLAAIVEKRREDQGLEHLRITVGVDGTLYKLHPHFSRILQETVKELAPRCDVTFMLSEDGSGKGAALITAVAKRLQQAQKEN
#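 Test system: Recombinant HKDC1 (HK5) hexokinase enzyme, produced in-house | Input: HKDC1 at 5 µg/mL | Buffer or medium: Tris pH 8.0 buffer with MgCl2, Tween-20, BSA, BME | Schedule: 90 min reaction incubation at room temperature, dark | Technique: Resazurin-to-resorufin fluorescence via G6PDH and diaphorase coupling, 525/613 nm | Controls: DMSO wells with and without enzyme mix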
# PfGluPho inh = PfG6PD (Plasmodium falciparum) enzyme inhibition | PfGluPho enzyme, NADPH resazurin-diaphorase fluorescence | inhibition, % at 20 µM | hit rate 0.78% among 350,000 | AID 504690;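 active means inhibition reaching at least a set limit at 20 µM in the primary screen, cut at about 59% in these data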;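 further: 0% = DMSO wells with substrate and 100% = DMSO wells lacking glucose-6-phosphate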
# Diaphorase inh = diaphorase inhibition or chemical oxidation counter-screen | inhibition, % at 20 µM | hit rate 0.69% among 190,000 | diaphorase resazurin-to-resorufin fluorescence, NADH, 16 min; bacterial (C. kluyveri) enzyme, not human;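 active means primary screen inhibition at 20 µM above a set limit, cut at about 50% in these data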;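 further: plate controls were DMSO with full reaction for no effect and wells lacking NADH for full effect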
#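 Test system: bacterial diaphorase enzyme (C. kluyveri); Quantity: 0.14 U/mL diaphorase, enzyme working solution; Times: reaction incubation of 16 min at room temperature; Measured by: fluorescence of resorufin formed from resazurin, Ex 544/Em 590 nm; Benchmarks: positive control minus NADH, DMSO neutral control.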
# HKDC1 act conf = confirmation of human HKDC1 activators. shares compounds with HKDC1 inhibitor. AID 504708. recombinant HKDC1, G6PDH/diaphorase resazurin fluorescence; active compounds read low. hit rate 14% among 740. inhibition, % at 20 µM;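 active means inhibition at or below a set negative limit, negative inhibition meaning the enzyme was activated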
# * marks the source's active call; other numbers are inactive results; · = not tested or not shown.
SMILES,G6PDH CS,HKDC1 inhibitor,PfGluPho inh,Diaphorase inh,others
COC1=CC(=O)C(C2CC(=O)c3c(O)cc(O)cc3O2)=CC1=O (centres undefined),·,60*,124*,·,HKDC1 act conf=40
O=C(O)c1cc(O)c2c(c1)[C@@H]([C@H]1c3cc(C(=O)O)cc(O)c3C(=O)c3c(O[C@@H]4O[C@H](CO)[C@@H](O)[C@H](O)[C@H]4O)cccc31)c1cccc(O[C@@H]3O[C@H](CO)[C@@H](O)[C@H](O)[C@H]3O)c1C2=O,·,80*,30,·,HKDC1 act conf=34
CCN(C(=O)CSc1nnc(-c2ccc(OC)cc2)n1C(C)C)C1CCS(=O)(=O)C1 (centres undefined),·,1,-5,·,
Cc1ccc(S(=O)(=O)N2CCCc3ccccc32)cc1,·,·,44,·,
NC1=C(Cl)C(=O)c2ccccc2C1=O,·,-16,-94,·,
O=C(c1c[nH]c(C(=O)C(Cl)(Cl)Cl)c1)c1ccccc1F,·,37*,-6,·,HKDC1 act conf=1
O=C(CN1CCN(c2ccccn2)CC1)Nc1ccc([N+](=O)[O-])cc1C(=O)Nc1ccccc1F,·,1,1,·,
COc1cc2c(C#N)c(N3CCCCC3)nc(N)c2c(N)n1,51*,16,13,64*,
Cc1ccc(C)c(S(=O)(=O)Nc2cc(SCC(=O)O)c(O)c3ccccc23)c1,48,63*,104*,32,HKDC1 act conf=55
CC(=O)N1c2ccc(S(=O)(=O)NCC3CCC(C(=O)N4CCCC(C)C4)CC3)cc2CC1C (centres undefined),·,-2,14,·,
O=[N+]([O-])c1ccc(NN=C(Oc2ccccc2)c2ccc([N+](=O)[O-])cc2)cc1,·,·,8,·,
CC(=O)Nc1cccc(C(=O)N2CCN(S(=O)(=O)c3ccc(C4CCCCC4)cc3)CC2)c1,·,1,7,·,
Cc1cc(NC(=O)CSc2ncnc3sccc23)no1,4,7,-11,10,
O=C(OCC(=O)N1CCN(C(=O)c2ccco2)CC1)c1cc(-c2ccccc2)nc2ccccc12,8,37*,6,28,HKDC1 act conf=-23
O=S(=O)(Nc1ccc(O)c2ccccc12)c1ccc(F)cc1,·,43*,33,·,HKDC1 act conf=6
COc1cc(/C=C2\SC(=Nc3ccc(Cl)c(C(=O)O)c3)NC2=O)c(Br)c(Br)c1O,·,40*,4,·,HKDC1 act conf=12
O=C(COC(=O)Cc1ccc(Cl)cc1)NC1CCCC1,·,-5,0,·,
O=c1cc(-c2ccc(O)c(O)c2)oc2cc(O)c(C3OC(CO)C(O)C(O)C3O)c(O)c12 (centres undefined),36,0,12,60*,
Cc1onc(C(=O)Nc2ccc(OC(F)(F)F)cc2)c1[N+](=O)[O-],·,79*,12,·,HKDC1 act conf=-15
O=C1C(Cl)=C(N2CCC(C(=O)O)CC2)C(=O)c2ccccc21,·,50*,43,·,HKDC1 act conf=57
CCC(C)(C)NC(=O)C1CCC(CNS(=O)(=O)c2cccc3nsnc23)CC1 (centres undefined),·,51*,-1,·,HKDC1 act conf=-12
O=C(CSc1nnc(-c2cccnc2)s1)Nc1ccnc2ccccc12,15,35,28,19,HKDC1 act conf=18
O=C(NCCO)c1cc2ccccc2cc1O,-2,-1,33,52*,
COc1ccc(C(=O)CSc2n[nH]c(-c3ccco3)n2)cc1,2,5,-20,20,
COc1ccccc1C1=NNC(=Nc2cccc(S(=O)(=O)N(C)C)c2)SC1,1,-202,41,-3,HKDC1 act conf=-177*
SMILES,G6PDH CS,HKDC1 inhibitor,PfGluPho inh,Diaphorase inh,others
COc1cc(SC#N)ccc1N=Cc1c(C)[nH]n(-c2ccc(Cl)cc2)c1=O,3,-41,14,4,HKDC1 act conf=-38*
COC(=O)C1(C)COP(=O)(NC23CC4CC(CC(C4)C2)C3)OC1 (centres undefined),·,-2,-1,·,
S=C1Cc2ccccc2N1,·,-303,67*,·,HKDC1 act conf=-192*
CN(C)CCC(=O)N1C/C(=C/c2ccccc2)C(=O)/C(=C\c2ccccc2)C1,·,12,27,·,
Cc1ccc(NC(=S)Nc2ccc3nc(-c4ccccn4)c(-c4ccccn4)nc3c2)cc1C,60*,15,97*,75*,
CCC(=O)Nc1c(C#N)c2nc3ccccc3nc2n1C1CCCCC1,4,14,36,28,
CSc1nc(-c2ccccc2)[nH]c(=S)c1C(C)=O,-2,0,-18,73*,
Cc1cc(Oc2ccc(C(C)(C)C)cc2)nc(N2CCOCC2)n1,4,33,35,14,HKDC1 act conf=-37*
O=C(O)c1cccc(-n2cccc2/C=C2/NC(=O)N(c3ccc(Cl)cc3)C2=O)c1,6,61*,18,62*,HKDC1 act conf=37
Cc1ccc(/C=C(\NC(=O)c2ccc(C)cc2)c2nc(=S)[nH][nH]2)cc1,4,4,12,29,
COc1ccc(C(C(=O)NC(C)(C)C)N(C(=O)CNC(=O)c2cccs2)c2cccnc2)cc1OC (centres undefined),·,-6,-7,·,
COC(=O)c1ccc2c(c1)C(C)(C)C(/C=C/c1ccccc1O)=[N+]2C,3,38*,14,10,HKDC1 act conf=7
COc1ccc(CCNC(=O)CC2Nc3ccccc3NC2=O)cc1 (centres undefined),17,1,-18,27,
COc1cc(=O)[nH]c(SC(C)C(=O)Nc2ccc3ccccc3c2)n1 (centres undefined),·,6,0,·,
O=C1C=C(Nc2ccccc2C(=O)O)c2ccccc2C1=O,·,46*,39,·,HKDC1 act conf=44
CCOC(=O)/C=C(\C)Sc1cc(O)c2ccccc2c1O,·,57*,108*,·,HKDC1 act conf=54
Nc1ccn([C@@H]2O[C@H](CNCc3cc(Br)ccc3OCc3ccccc3)[C@@H](O)[C@H]2O)c(=O)n1,·,·,9,·,
O=C(CCN1C(=O)C2C3C=CC(C4CC34)C2C1=O)Oc1ccc(Br)cc1 (centres undefined),2,-5,-7,11,
Cc1ccc(-n2c(C)cc(C(=O)NS(=O)(=O)c3ccc(C)cc3)c2C)cc1,-3,0,-30,13,
CCn1cc(CN2CCC(n3nccc3NC(=O)C3CCCC3)CC2)cn1,·,-4,0,·,
CCN=C1NN=C(c2ccc(C)cc2)CS1,5,-64,51,12,HKDC1 act conf=-52*
CN(C)CC1CCC/C(=C\c2ccc(OC(=O)c3ccc(Cl)cc3)cc2)C1=O (centres undefined),·,37*,31,·,HKDC1 act conf=-7
CC(=O)Nc1ccc(C2=NNC(=Nc3ccc(S(=O)(=O)N4CCOCC4)cc3)SC2)cc1,·,-339,54,·,HKDC1 act conf=-234*
COc1ccc(-c2noc(CCC(=O)N3CCN(c4ccc(F)cc4)CC3)n2)cc1,·,10,8,·,
O=S(=O)(c1ccc(S(=O)(=O)N2CCCC2)cc1)N1CCCCC1,·,-7,2,·,
COc1ccc2cc(/C=C3\SC(=S)NC3=O)c(N3CCOCC3)nc2c1,3,13,-15,58*,
Cn1c(N)c(Sc2ccccc2[N+](=O)[O-])c(=O)n(C)c1=O,·,-7,-14,·,
Cc1onc(-c2ccccc2)c1C(=O)NC(=S)NNC(=O)c1ccccc1O,0,-45,-33,22,HKDC1 act conf=-17
CC(=NNC(=S)Nc1ccccc1)c1ccccn1,·,·,32,·,
